Results from ChEMBL document CHEMBL3232953, “Synthesis, characterization and anti-proliferative activity of heterocyclic hypervalent organoantimony compounds” (Eur J Med Chem, 2014).

Experiments:
A549 [1] = experiment: Antiproliferative activity against human A549 cells after 48 hrs by CCK-8 assay; assay type: functional, cell-based; conditions: A549, 48 h
Method in brief: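 A549 cells in RPMI1640 with 10% newborn calf serum and 1% penicillin-streptomycin at 37 °C, 5% CO2. Seeded 5 × 10³ cells/well, compounds added after 12 h from DMSO stocks diluted in medium (final DMSO < 0.1% v/v). After 48 h, CCK-8 added for 2 h and OD read at 490 nm. IC50 by Probit regression of inhibition ratio against concentration. At least three experiments.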

A549 [2] = experiment: Antiproliferative activity against human A549 cells at 30 uM after 24 to 72 hrs by CCK-8 assay; assay type: functional
Method in brief: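 Time course in A549 cells seeded 5 × 10³ cells/well. Compounds tested at 1, 3, 10 and 30 […] for the periods shown, with final DMSO < 0.1%. Viability by CCK-8 (2 h, OD 490 nm). Mean ± S.D. of three experiments done in triplicate, one-way ANOVA against 24 h and 48 h.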

IC50 (A549 [1]) [µM] | Compound | inhibition at 30 µM (A549 [2]) [%]
> 30 | Brc1ccccc1CN(Cc1ccccc1Br)c1ccccc1 | 
> 30 | Brc1ccccc1CN(Cc1ccccc1Br)C1CCCCC1 | 9.39
> 30 | CC(C)(C)N(Cc1ccccc1Br)Cc1ccccc1Br | 
